Measured values: ChEMBL document CHEMBL1649311, “A clinical isolate of Candida albicans with mutations in ERG11 (encoding sterol 14alpha-demethylase) and ERG5 (encoding C22 desaturase) is cross resistant to azoles and amphotericin B” (2010)
Values after ≈ are worked out from the molar mass of the structure shown.

Key:
[1] = tested on: Candida albicans; experiment: Ratio of MIC for Candida albicans isolate 108 harboring erg11 and erg5 double mutant to MIC for Candida albicans isolate14 expressing wild type erg11 and erg 5 enzyme; type: functional
[2] = tested on: Candida albicans; experiment: Antifungal activity against Candida albicans isolate 108 harboring erg11 and erg5 double mutant after 48 hrs by Etest; type: functional; settings: isolate 108, 48 h
[3] = tested on: Candida albicans; experiment: Antifungal activity against Candida albicans isolate 14 after 48 hrs by Etest; settings: isolate 14, 48 h
[4] = tested on: Candida albicans; experiment: Ratio of MIC for Candida albicans isolate 108 harboring erg11 and erg5 double mutant to MIC for Candida albicans isolate 6 expressing wild type erg11 and erg 5 enzyme; type: functional
[5] = tested on: Candida albicans; experiment: Ratio of MIC for Candida albicans isolate 108 harboring erg11 and erg5 double mutant to MIC for Candida albicans isolate 177 expressing wild type erg11 and erg 5 enzyme; type: functional
[6] = tested on: Candida albicans; experiment: microbe, parasite or virus in culture; settings: isolate 177, 48 h
[7] = tested on: Candida albicans; experiment: Antifungal activity against Candida albicans isolate 6 after 48 hrs by Etest; settings: isolate 6, 48 h
[8] = tested on: Candida albicans; experiment: Antifungal activity against Candida albicans isolate 177 after 48 hrs by broth microdilution method; type: functional; settings: isolate 177, 48 h
Procedure, shortened: (§1)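 CLSI M27-A2 broth dilution in RPMI 1640 buffered with 0.165 M MOPS (pH 7), 37°C, for azoles (fluconazole, voriconazole, itraconazole, ketoconazole, clotrimazole). For amphotericin B, the MIC is the lowest concentration with complete growth inhibition.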

[9] = tested on: Candida albicans; experiment: Effect on sterol composition in Candida albicans isolate 14 expressing wild type erg11 and erg5 assessed as lanosterol level after 2 hrs by gas chromatography; type: functional
[10] = tested on: Candida albicans; experiment: Effect on sterol composition in Candida albicans isolate 14 expressing wild type erg11 and erg5 assessed as ergosterol level after 2 hrs by gas chromatography; type: functional; design: concentration or dose not given beside the values
[11] = tested on: Candida albicans; experiment: Effect on sterol composition in Candida albicans isolate 108 harboring erg11 and erg5 double mutant assessed as 14 -Methylergosta-8,24(28)-dien-3beta,6alpha-diol level after 2 hrs by gas chromatography; type: functional
[12] = tested on: Candida albicans; experiment: Effect on sterol composition in Candida albicans isolate 14 expressing wild type erg11 and erg5 assessed as 14 -Methylergosta-8,24(28)-dien-3beta,6alpha-diol level after 2 hrs by gas chromatography; type: functional; design: concentration or dose not given beside the values
[13] = tested on: Candida albicans; experiment: Effect on sterol composition in Candida albicans isolate 14 expressing wild type erg11 and erg5 assessed as obtusifoliol level after 2 hrs by gas chromatography; type: functional; design: concentration or dose not given beside the values
[14] = tested on: Candida albicans; experiment: Effect on sterol composition in Candida albicans isolate 108 harboring erg11 and erg5 double mutant eburicol level after 2 hrs by gas chromatography; type: functional; design: concentration or dose not given beside the values
[15] = tested on: Candida albicans; experiment: Effect on sterol composition in Candida albicans isolate 108 harboring erg11 and erg5 double mutant assessed as ergosta 5,7-dienol level after 2 hrs by gas chromatography; type: functional; design: concentration or dose not given beside the values
[16] = tested on: Candida albicans; experiment: Antifungal activity against Candida albicans isolate 108 harboring erg11 and erg5 double mutant after 48 hrs by broth microdilution method; type: functional; settings: isolate 108, 48 h; procedure, shortened: as §1
[17] = tested on: Candida albicans; experiment: Effect on sterol composition in Candida albicans isolate 108 harboring erg11 and erg5 double mutant assessed as obtusifoliol level after 2 hrs by gas chromatography; type: functional; design: concentration or dose not given beside the values
[18] = tested on: Candida albicans; experiment: Effect on sterol composition in Candida albicans isolate 108 harboring erg11 and erg5 double mutant assessed as lanosterol level after 2 hrs by gas chromatography; type: functional; design: concentration or dose not given beside the values
[19] = tested on: Candida albicans; experiment: Antifungal activity against Candida albicans isolate 14 after 48 hrs by broth microdilution method; type: functional; settings: isolate 14, 48 h; procedure, shortened: as §1
[20] = tested on: Candida albicans; experiment: Antifungal activity against Candida albicans isolate 6 after 48 hrs by broth microdilution method; type: functional; settings: isolate 6, 48 h; procedure, shortened: as §1
[21] = tested on: Candida albicans; experiment: Antifungal activity against Candida albicans isolate 177 after 48 hrs by broth microdilution method in presence of 10 uM of efflux pump inhibitor FK506; type: functional; settings: isolate 177, 48 h
Procedure, shortened: (§2)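 Doubling dilutions of azole with a fixed 10 μM FK506 in microtiter wells in MOPS-buffered RPMI 1640 (pH 7). Read visually after 48 h at 37°C. The MIC is the lowest azole concentration giving at least 80% growth inhibition versus control wells.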

[22] = tested on: Candida albicans; experiment: Effect on sterol composition in Candida albicans isolate 108 harboring erg11 and erg5 double mutant assessed as 14alpha-Methylfecosterol level after 2 hrs by gas chromatography; type: functional
[23] = tested on: Candida albicans; experiment: Effect on sterol composition in Candida albicans isolate 108 harboring erg11 and erg5 double mutant assessed as 4,14alpha-Dimethylcholesta-8,24-dienol level after 2 hrs by gas chromatography; type: functional
[24] = tested on: Candida albicans; experiment: Effect on sterol composition in Candida albicans isolate 108 harboring erg11 and erg5 double mutant assessed as zymosterol level after 2 hrs by gas chromatography; type: functional
[25] = tested on: Candida albicans; experiment: Antifungal activity against Candida albicans isolate 14 after 48 hrs by broth microdilution method in presence of 10 uM of efflux pump inhibitor FK506; type: functional; settings: isolate 14, 48 h; procedure, shortened: as §2
[26] = tested on: Candida albicans; experiment: Antifungal activity against Candida albicans isolate 6 after 48 hrs by broth microdilution method in presence of 10 uM of efflux pump inhibitor FK506; type: functional; procedure, shortened: as §2
[27] = tested on: Candida albicans; experiment: Effect on sterol composition in Candida albicans isolate 14 expressing wild type erg11 and erg5 assessed as eburicol level after 2 hrs by gas chromatography; type: functional
[28] = tested on: Candida albicans; experiment: Antifungal activity against Candida albicans isolate 108 harboring erg11 and erg5 double mutant after 48 hrs by broth microdilution method in presence of 10 uM of efflux pump inhibitor FK506; type: functional; settings: isolate 108, 48 h
Procedure, shortened: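 C. albicans clinical isolate grown in RPMI 1640 buffered with 0.165 M MOPS (pH 7). Azole MICs by CLSI M27-A2 broth microdilution, with doubling drug dilutions plus a fixed 10 μM FK506. Plates incubated 48 h at 37°C and read visually. MIC taken as the lowest azole concentration giving at least 80% growth inhibition versus control wells.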

[29] = tested on: Candida albicans; experiment: Effect on sterol composition in Candida albicans isolate 108 harboring erg11 and erg5 double mutant assessed as 4,4-Dimethylcholesta-8,14,24-trienol level after 2 hrs by gas chromatography; type: functional

C[C@@H]1[C@H](O)[C@@H](C)/C=C/C=C/C=C/C=C/C=C/C=C/C=C/[C@H](O[C@@H]2O[C@H](C)[C@@H](O)[C@H](N)[C@@H]2O)C[C@@H]2O[C@](O)(C[C@@H](O)C[C@@H](O)[C@H](O)CC[C@@H](O)C[C@@H](O)CC(=O)O[C@H]1C)C[C@H](O)[C@H]2C(=O)O [AMPHOTERICIN B]
Ratio [1]: 8 | MIC [2]: 4 µg/mL (≈ 4.33 µM) | MIC [3]: 0.25 µg/mL (≈ 0.271 µM) | Ratio [4]: 8 | Ratio [5]: 8 | MIC [6]: 0.25 µg/mL (≈ 0.271 µM) | MIC [7]: 0.25 µg/mL (≈ 0.271 µM)

Clc1ccccc1C(c1ccccc1)(c1ccccc1)n1ccnc1 [CLOTRIMAZOLE]
MIC [8]: 1 µg/mL (≈ 2.9 µM) | Activity [9]: 35% | Activity [10]: 30% | Activity [11]: 32.8% | Activity [12]: 35% | Activity [13]: 35% | Activity [14]: 8.2% | Activity [15]: 42.6% | MIC [16]: 2 µg/mL (≈ 5.8 µM) | Activity [17]: 16.4% | Activity [18]: 16.4% | MIC [19]: 0.0625 µg/mL (≈ 0.181 µM) | MIC [20]: 1 µg/mL (≈ 2.9 µM)

CC(=O)N1CCN(c2ccc(OCC3COC(Cn4ccnc4)(c4ccc(Cl)cc4Cl)O3)cc2)CC1 (stereo unspecified) [KETOCONAZOLE]
MIC [8]: 16 µg/mL (≈ 30.1 µM) | Activity [9]: 26.4% | Activity [10]: 36.4% | Activity [11]: 45.1% | Activity [12]: 37.2% | Activity [13]: 26.4% | Activity [14]: 10.2% | Activity [15]: 24.4% | MIC [16]: 1 µg/mL (≈ 1.88 µM) | Activity [17]: 20.3% | Activity [18]: 20.3% | MIC [19]: 0.0625 µg/mL (≈ 0.118 µM) | MIC [20]: 16 µg/mL (≈ 30.1 µM)

OC(Cn1cncn1)(Cn1cncn1)c1ccc(F)cc1F [FLUCONAZOLE]
MIC [8]: 256 µg/mL (≈ 836 µM) | Activity [9]: 25% | MIC [21]: 0.5 µg/mL | Activity [22]: 9.4% | Activity [10]: 45.5% | Activity [12]: 25.4% | Activity [23]: 5.5% | Activity [13]: 25% | Activity [14]: 0.9% | Activity [15]: 57.1% | MIC [16]: 64 µg/mL (≈ 209 µM) | Activity [24]: 1.4% | MIC [25]: 1 µg/mL | Activity [17]: 25.7% | Activity [18]: 25.7% | MIC [19]: 1 µg/mL (≈ 3.27 µM) | Activity [26]: 1 µg/mL | MIC [20]: 256 µg/mL (≈ 836 µM) | Activity [27]: 4.1% | MIC [28]: 16 µg/mL

CCC(C)n1ncn(-c2ccc(N3CCN(c4ccc(OCC5COC(Cn6cncn6)(c6ccc(Cl)cc6Cl)O5)cc4)CC3)cc2)c1=O (stereo unspecified) [ITRACONAZOLE]
MIC [8]: 16 µg/mL (≈ 22.7 µM) | Activity [9]: 29% | Activity [10]: 33% | Activity [11]: 50% | Activity [12]: 38% | Activity [13]: 29% | Activity [14]: 8.3% | Activity [15]: 25% | MIC [16]: 2 µg/mL (≈ 2.83 µM) | Activity [17]: 16.7% | Activity [18]: 16.7% | MIC [19]: 0.0625 µg/mL (≈ 0.0886 µM) | MIC [20]: 16 µg/mL (≈ 22.7 µM)

C[C@@H](c1ncncc1F)[C@](O)(Cn1cncn1)c1ccc(F)cc1F [VORICONAZOLE]
MIC [8]: 16 µg/mL (≈ 45.8 µM) | Activity [9]: 24.1% | MIC [21]: < 0.0625 µg/mL | Activity [22]: 12.7% | Activity [10]: 47.3% | Activity [11]: 10.4% | Activity [12]: 28.6% | Activity [23]: 7.2% | Activity [29]: 3.4% | Activity [13]: 24.1% | Activity [14]: 9.4% | Activity [15]: 27.4% | MIC [16]: 8 µg/mL (≈ 22.9 µM) | MIC [25]: < 0.0625 µg/mL | Activity [17]: 29.5% | Activity [18]: 29.5% | MIC [19]: 0.0625 µg/mL (≈ 0.179 µM) | MIC ([26]; Candida albicans, isolate 6, 48 h): < 0.0625 µg/mL | MIC [20]: 16 µg/mL (≈ 45.8 µM) | MIC [28]: 4 µg/mL
